One block for each compound: values may come before it. Calls of active or inactive are those of the source. No cut-off for these calls is given here.
Key:
Dipeptidyl peptidase 8 = Dipeptidyl peptidase 8 (Homo sapiens, UniProt Q6V1X1); experiment: Inhibition of DPP8 after 20 mins by fluorescence assay
In short: (§1)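 Enzyme and inhibitor were preincubated for 10 min at room temperature in 50 mM Tris pH 7.5 with 0.1% BSA. The reaction was started with Gly-Pro-AMC and run for 20 min at room temperature. IC50 is the mean of three separate experiments, from curve fitting.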

Dipeptidyl peptidase 9 = Dipeptidyl peptidase 9 (Homo sapiens, UniProt Q86TI2); experiment: Inhibition of DPP9 after 20 mins by fluorescence assay; in short: as §1
Chain of Dipeptidyl peptidase 9 (Q86TI2 whole entry): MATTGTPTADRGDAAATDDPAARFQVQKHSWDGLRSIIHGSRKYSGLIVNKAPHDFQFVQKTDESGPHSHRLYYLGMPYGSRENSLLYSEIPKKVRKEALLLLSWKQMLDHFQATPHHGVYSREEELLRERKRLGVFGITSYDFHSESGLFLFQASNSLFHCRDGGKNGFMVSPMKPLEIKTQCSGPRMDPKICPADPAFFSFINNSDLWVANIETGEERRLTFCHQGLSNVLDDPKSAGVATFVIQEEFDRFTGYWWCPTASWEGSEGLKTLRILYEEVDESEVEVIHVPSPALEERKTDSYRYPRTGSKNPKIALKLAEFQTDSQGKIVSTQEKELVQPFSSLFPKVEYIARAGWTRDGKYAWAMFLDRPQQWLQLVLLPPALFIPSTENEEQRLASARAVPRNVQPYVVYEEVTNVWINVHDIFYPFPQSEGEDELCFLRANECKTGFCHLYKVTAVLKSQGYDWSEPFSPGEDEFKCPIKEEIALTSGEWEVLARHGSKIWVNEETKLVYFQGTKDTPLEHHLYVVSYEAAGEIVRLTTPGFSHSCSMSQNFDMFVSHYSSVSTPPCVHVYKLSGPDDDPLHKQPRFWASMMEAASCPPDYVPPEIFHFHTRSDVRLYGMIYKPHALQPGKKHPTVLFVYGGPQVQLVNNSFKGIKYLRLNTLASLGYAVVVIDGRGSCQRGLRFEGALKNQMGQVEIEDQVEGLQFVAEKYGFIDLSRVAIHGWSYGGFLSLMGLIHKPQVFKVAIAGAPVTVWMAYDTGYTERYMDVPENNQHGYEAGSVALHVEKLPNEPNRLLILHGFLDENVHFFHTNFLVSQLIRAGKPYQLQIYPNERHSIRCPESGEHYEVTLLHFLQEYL

Dipeptidyl peptidase 4 = Dipeptidyl peptidase 4 (Homo sapiens, UniProt P27487); experiment: Inhibition of DPP4 after 20 mins by fluorescence assay
Chain of Dipeptidyl peptidase 4 (P27487 whole entry): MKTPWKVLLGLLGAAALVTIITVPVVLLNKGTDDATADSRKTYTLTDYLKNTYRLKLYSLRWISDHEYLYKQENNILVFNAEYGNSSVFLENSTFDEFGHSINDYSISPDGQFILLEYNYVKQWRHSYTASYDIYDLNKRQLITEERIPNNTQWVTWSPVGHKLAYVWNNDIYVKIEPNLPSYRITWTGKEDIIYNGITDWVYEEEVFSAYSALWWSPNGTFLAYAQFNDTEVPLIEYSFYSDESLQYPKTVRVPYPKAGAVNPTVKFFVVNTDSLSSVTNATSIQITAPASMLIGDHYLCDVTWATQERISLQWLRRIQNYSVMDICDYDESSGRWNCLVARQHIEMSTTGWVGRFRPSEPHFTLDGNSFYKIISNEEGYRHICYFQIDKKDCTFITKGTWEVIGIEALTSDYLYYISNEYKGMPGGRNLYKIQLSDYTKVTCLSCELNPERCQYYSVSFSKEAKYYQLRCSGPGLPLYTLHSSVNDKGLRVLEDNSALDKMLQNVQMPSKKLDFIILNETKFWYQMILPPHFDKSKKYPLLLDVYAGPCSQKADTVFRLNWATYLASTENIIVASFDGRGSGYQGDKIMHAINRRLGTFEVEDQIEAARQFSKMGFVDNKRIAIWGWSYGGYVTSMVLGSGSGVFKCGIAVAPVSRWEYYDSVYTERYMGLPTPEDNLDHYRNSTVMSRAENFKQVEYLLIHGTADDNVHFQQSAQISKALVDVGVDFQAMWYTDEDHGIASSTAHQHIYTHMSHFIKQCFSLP

[1] = target: Voltage-gated inwardly rectifying potassium channel KCNH2 (Homo sapiens, UniProt Q12809); experiment: Inhibition of human ERG expressed in HEK293 cells after 3 hrs by nonradioactive rubidium efflux assay; assay type: cell-based; conditions: hek293, 3 h
Chain of Voltage-gated inwardly rectifying potassium channel KCNH2 (Q12809 whole entry): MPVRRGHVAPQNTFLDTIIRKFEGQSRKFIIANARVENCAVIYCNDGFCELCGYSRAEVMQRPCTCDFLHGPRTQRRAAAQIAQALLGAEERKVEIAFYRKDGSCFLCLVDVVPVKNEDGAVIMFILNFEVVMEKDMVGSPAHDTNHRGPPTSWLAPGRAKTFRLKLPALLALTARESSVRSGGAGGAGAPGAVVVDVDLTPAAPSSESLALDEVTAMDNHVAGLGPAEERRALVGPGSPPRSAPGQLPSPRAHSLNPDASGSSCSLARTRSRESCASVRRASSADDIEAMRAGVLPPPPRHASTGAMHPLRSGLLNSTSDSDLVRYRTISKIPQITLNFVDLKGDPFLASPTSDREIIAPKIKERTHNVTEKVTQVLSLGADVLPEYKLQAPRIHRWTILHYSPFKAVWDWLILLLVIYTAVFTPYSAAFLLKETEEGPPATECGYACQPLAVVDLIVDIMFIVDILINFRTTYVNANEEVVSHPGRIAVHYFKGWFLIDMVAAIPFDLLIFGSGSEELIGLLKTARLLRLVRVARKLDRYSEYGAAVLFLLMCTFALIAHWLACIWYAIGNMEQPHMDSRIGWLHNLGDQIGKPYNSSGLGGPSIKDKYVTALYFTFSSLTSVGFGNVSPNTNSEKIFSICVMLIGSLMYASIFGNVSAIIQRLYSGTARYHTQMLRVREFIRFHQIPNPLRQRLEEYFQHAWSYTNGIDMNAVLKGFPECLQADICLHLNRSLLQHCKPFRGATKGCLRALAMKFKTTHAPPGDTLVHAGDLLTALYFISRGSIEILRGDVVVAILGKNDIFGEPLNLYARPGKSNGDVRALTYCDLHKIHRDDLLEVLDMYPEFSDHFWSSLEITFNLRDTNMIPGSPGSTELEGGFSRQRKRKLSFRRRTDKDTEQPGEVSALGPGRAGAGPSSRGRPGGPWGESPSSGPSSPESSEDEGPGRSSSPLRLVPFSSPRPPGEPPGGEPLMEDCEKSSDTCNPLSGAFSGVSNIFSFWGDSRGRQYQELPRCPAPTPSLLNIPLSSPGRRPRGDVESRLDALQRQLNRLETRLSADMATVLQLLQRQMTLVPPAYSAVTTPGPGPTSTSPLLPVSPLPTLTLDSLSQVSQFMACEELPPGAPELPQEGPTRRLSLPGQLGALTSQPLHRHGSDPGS

[2] = Plasma clearance in Beagle dog at 20 mg/kg, po; assay type: ADME, organism-based, Canis lupus familiaris; set-up: dose 20 mg/kg, route oral
[3] = AUC (0 to t) in Beagle dog at 10 mg/kg, iv; assay type: ADME, organism-based, Canis lupus familiaris; set-up: dose 10 mg/kg, route intravenous; conditions: plasma
[4] = Plasma clearance in Sprague-Dawley rat at 10 mg/kg, iv; assay type: ADME, organism-based; set-up: dose 10 mg/kg, route intravenous
[5] = Half life in Sprague-Dawley rat at 20 mg/kg, po; assay type: ADME, organism-based; set-up: dose 20 mg/kg, route oral; conditions: in vivo
[6] = Cmax in Beagle dog at 10 mg/kg, iv; assay type: ADME, organism-based, Canis lupus familiaris; set-up: dose 10 mg/kg, route intravenous; conditions: in vivo
[7] = Mean residence time in Beagle dog at 20 mg/kg, po; assay type: ADME, organism-based, Canis lupus familiaris; set-up: dose 20 mg/kg, route oral; conditions: in vivo
[8] = Mean residence time in Sprague-Dawley rat at 20 mg/kg, po; assay type: ADME, organism-based; set-up: dose 20 mg/kg, route oral; conditions: in vivo
[9] = Tmax in Sprague-Dawley rat at 20 mg/kg, po; assay type: ADME, organism-based; set-up: dose 20 mg/kg, route oral; conditions: in vivo
[10] = Cmax in Sprague-Dawley rat at 10 mg/kg, iv; assay type: ADME, organism-based; set-up: dose 10 mg/kg, route intravenous; conditions: in vivo
[11] = Plasma clearance in Beagle dog at 10 mg/kg, iv; assay type: ADME, organism-based, Canis lupus familiaris; set-up: dose 10 mg/kg, route intravenous
[12] = AUC (0 to t) in Sprague-Dawley rat at 10 mg/kg, iv; assay type: ADME, organism-based; set-up: dose 10 mg/kg, route intravenous; conditions: plasma
[13] = Half life in Beagle dog at 10 mg/kg, iv; assay type: ADME, organism-based, Canis lupus familiaris; set-up: dose 10 mg/kg, route intravenous; conditions: in vivo
[14] = Half life in Sprague-Dawley rat at 10 mg/kg, iv; assay type: ADME, organism-based; set-up: dose 10 mg/kg, route intravenous; conditions: in vivo
[15] = AUC (0 to t) in Beagle dog at 20 mg/kg, po; assay type: ADME, organism-based, Canis lupus familiaris; set-up: dose 20 mg/kg, route oral; conditions: plasma
[16] = Cmax in Beagle dog at 20 mg/kg, po; assay type: ADME, organism-based, Canis lupus familiaris; set-up: dose 20 mg/kg, route oral; conditions: in vivo
[17] = Oral bioavailability in Beagle dog at 20 mg/kg; assay type: ADME, organism-based, Canis lupus familiaris; conditions: in vivo
[18] = Mean residence time in Beagle dog at 10 mg/kg, iv; assay type: ADME, organism-based, Canis lupus familiaris; set-up: dose 10 mg/kg, route intravenous; conditions: in vivo
[19] = Oral bioavailability in Sprague-Dawley rat at 20 mg/kg; assay type: ADME, organism-based; conditions: in vivo
Mus musculus [20] = experiment: Antidiabetic activity in ICR mouse assessed as reduction of serum DPP4 activity at 3 mg/kg, po; assay type: functional, organism-based; set-up: dose 3 mg/kg
In short: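 Compound was given orally at 3 mg/kg, or vehicle, with n = 5 per group. Serum was mixed with 80 mM MgCl2 for 5 min at room temperature, then 0.1 mM Gly-Pro-AMC and buffer were added. Fluorescence (ex 380 nm, em 460 nm) was read every 3 min over 18 min, and serum DPP-IV specific activity was calculated from these reads.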

[21] = Tmax in Beagle dog at 20 mg/kg, po; assay type: ADME, organism-based, Canis lupus familiaris; set-up: dose 20 mg/kg, route oral; conditions: in vivo
[22] = Mean residence time in Sprague-Dawley rat at 10 mg/kg, iv; assay type: ADME, organism-based; set-up: dose 10 mg/kg, route intravenous; conditions: in vivo
[23] = Tmax in Sprague-Dawley rat at 10 mg/kg, iv; assay type: ADME, organism-based; set-up: dose 10 mg/kg, route intravenous; conditions: in vivo
Rattus norvegicus = experiment: AUC (0 to t) in Sprague-Dawley rat at 20 mg/kg, po; assay type: ADME, organism-based, Plasma; set-up: dose 20 mg/kg, route oral; conditions: in vivo
[24] = Half life in Beagle dog at 20 mg/kg, po; assay type: ADME, organism-based, Canis lupus familiaris; set-up: dose 20 mg/kg, route oral; conditions: in vivo
[25] = Tmax in Beagle dog at 10 mg/kg, iv; assay type: ADME, organism-based, Canis lupus familiaris; set-up: dose 10 mg/kg, route intravenous; conditions: in vivo
Mus musculus [26] = experiment: Antidiabetic activity in C57BL/6J mouse high-fat diet model assessed as reduction in glucose AUC (0 to 120) at 3 mg/kg, po pretreated 30 mins before glucose challenge measured by oral glucose tolerance test; assay type: functional, organism-based; set-up: dose 3 mg/kg
[27] = Cmax in Sprague-Dawley rat at 20 mg/kg, po; assay type: ADME, organism-based; set-up: dose 20 mg/kg, route oral; conditions: in vivo

Chain of Dipeptidyl peptidase 8 (Q6V1X1 whole entry): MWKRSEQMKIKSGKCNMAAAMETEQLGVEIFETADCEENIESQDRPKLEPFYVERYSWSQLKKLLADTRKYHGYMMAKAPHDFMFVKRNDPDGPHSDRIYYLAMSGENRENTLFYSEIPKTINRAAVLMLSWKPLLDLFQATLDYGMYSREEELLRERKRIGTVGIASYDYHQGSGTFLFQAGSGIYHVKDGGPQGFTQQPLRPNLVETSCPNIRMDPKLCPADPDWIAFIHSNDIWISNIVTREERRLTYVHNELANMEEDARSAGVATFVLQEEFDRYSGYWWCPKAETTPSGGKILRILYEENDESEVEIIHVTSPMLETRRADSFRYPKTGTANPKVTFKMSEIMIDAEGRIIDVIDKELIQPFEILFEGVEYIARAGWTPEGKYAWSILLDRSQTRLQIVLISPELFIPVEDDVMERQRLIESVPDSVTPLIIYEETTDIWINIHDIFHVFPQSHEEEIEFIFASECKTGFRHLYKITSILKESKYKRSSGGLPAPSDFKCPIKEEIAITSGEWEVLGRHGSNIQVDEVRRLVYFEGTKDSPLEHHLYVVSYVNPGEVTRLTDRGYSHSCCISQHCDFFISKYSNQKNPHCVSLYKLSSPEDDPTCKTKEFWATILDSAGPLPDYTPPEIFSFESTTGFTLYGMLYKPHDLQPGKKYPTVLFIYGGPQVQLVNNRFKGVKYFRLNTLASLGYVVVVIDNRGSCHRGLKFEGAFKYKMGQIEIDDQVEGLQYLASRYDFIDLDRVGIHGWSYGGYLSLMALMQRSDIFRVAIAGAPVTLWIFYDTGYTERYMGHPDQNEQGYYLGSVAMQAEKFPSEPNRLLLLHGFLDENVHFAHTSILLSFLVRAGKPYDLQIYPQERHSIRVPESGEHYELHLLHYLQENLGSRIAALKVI

IC50 (Dipeptidyl peptidase 8): > 25 µM
IC50 (Dipeptidyl peptidase 9): > 25 µM
IC50 (Dipeptidyl peptidase 4): 0.0888 µM
SMILES: N#Cc1ccccc1Cn1c(N2CCC[C@@H](N)C2)nc2scc(C(F)(F)F)c2c1=O

IC50 (Dipeptidyl peptidase 8): > 25 µM
IC50 (Dipeptidyl peptidase 9): > 25 µM
IC50 (Dipeptidyl peptidase 4): 0.00172 µM
SMILES: Cc1csc2c(=O)n(Cc3ccccc3C#N)c(N3CCC[C@@H](N)C3)nc12
Activity [1]: 203.5 µM

IC50 (Dipeptidyl peptidase 8): > 25 µM
IC50 (Dipeptidyl peptidase 9): > 25 µM
IC50 (Dipeptidyl peptidase 4): 0.00132 µM
SMILES: Cc1csc2nc(N3CCC[C@@H](N)C3)n(Cc3ccccc3C#N)c(=O)c12
Activity [1]: 376.3 µM

CL/F [2]: 11.5 mL/min/kg
AUC(0-t) [3]: 13300 ng·h/mL
clearance [4]: 116 mL/min/kg
half-life [5]: 7 h
IC50 (Dipeptidyl peptidase 8): > 25 µM
Cmax [6]: 5750 ng/mL
MRT [7]: 9 h
MRT [8]: 6.7 h
Tmax [9]: 0.59 h
Cmax [10]: 1230 ng/mL
clearance [11]: 22.2 mL/min/kg
AUC(0-t) [12]: 1480 ng·h/mL
half-life [13]: 10.1 h
half-life [14]: 5.9 h
AUC(0-t) [15]: 11200 ng·h/mL
IC50 (Dipeptidyl peptidase 9): > 25 µM
Cmax [16]: 2070 ng/mL
bioavailability [17]: 42.3%
MRT [18]: 6 h
bioavailability [19]: 23.7%
IC50 (Dipeptidyl peptidase 4): 0.00033 µM
Tmax [21]: 0.91 h
MRT [22]: 2.7 h
Tmax [23]: 2.4 min
AUC (Rattus norvegicus): 690 ng·h/mL
half-life [24]: 11.3 h
Tmax [25]: 6 min
Cmax [27]: 170 ng/mL
SMILES: N#Cc1ccccc1Cn1c(N2CCC[C@@H](N)C2)nc2ccsc2c1=O
Activity (Mus musculus [20]): Active
Activity [1]: 517.4 µM
Activity (Mus musculus [26]): Active

IC50 (Dipeptidyl peptidase 8): > 25 µM
IC50 (Dipeptidyl peptidase 9): > 25 µM
IC50 (Dipeptidyl peptidase 4): 0.00087 µM
SMILES: N#Cc1ccccc1Cn1c(N2CCC[C@@H](N)C2)nc2sccc2c1=O
Activity [1]: 484.6 µM
